TLR9-MyD88 block = inhibitors of human TLR9-MyD88 binding | Q9NR96+Q99836 | CHO BLA complementation TLR9-MyD88, CCF4 FRET ratio | AID 504734 | inhibition, % at 4.98 µM | 0.21% of 340,000 active;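 active = inhibition above the mean over all tested compounds plus 3 SD, cut at about 21% in these data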
Dynein transport = dynein cargo transport inhibition; 3617.4 mouse cells, GR-EGFP nuclear translocation imaging; test concentration mostly 20 µM; stimulated with dexamethasone, 1 µM; active compounds read low; z-score, hits read low; 0.47% of 220,000 active; AID 1381;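 active = plate z-score of nuclear minus cytoplasmic receptor signal below a set negative limit, without overly bright fluorescence or cell loss, cut at about -3.5 in these data, passing the limit was not always enough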;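 note: z-score of nuclear minus cytoplasmic ring GR-EGFP intensity difference per well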
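Buffer or medium: tetracycline-free induction medium containing charcoal-stripped FBS / Reagent: dexamethasone agonist, 1.0 µM final, for 30 min / Technique: automated 10x imaging of fixed Hoechst-stained cells / Times: induction 48 h, compound 1 h, agonist 30 min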
NOD2 RIPK2 PPI = blocks binding of human NOD2 to RIPK2. CHO BLA complementation NOD2-RIPK2, CCF4 ratio. inhibition, % at 4.98 µM. 0.38% of 360,000 active. AID 624267; in the data active = inhibition above about 21%
Target sequence (O43353 whole entry, looked up): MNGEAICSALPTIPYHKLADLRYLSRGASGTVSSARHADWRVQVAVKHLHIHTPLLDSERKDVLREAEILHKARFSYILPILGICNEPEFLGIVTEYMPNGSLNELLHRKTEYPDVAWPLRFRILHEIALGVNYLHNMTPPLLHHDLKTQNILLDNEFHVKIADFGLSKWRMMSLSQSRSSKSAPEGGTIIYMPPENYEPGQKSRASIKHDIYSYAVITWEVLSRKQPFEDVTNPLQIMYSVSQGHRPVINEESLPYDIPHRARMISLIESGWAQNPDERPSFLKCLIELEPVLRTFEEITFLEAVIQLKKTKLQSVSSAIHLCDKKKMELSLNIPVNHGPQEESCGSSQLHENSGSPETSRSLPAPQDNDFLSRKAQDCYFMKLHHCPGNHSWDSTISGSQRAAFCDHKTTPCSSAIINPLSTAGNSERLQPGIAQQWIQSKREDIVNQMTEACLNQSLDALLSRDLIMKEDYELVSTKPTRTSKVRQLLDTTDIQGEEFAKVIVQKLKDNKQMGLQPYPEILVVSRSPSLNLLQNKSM
TLR4-MyD88 BLA = inhibitors of human TLR4-MyD88 binding | inhibition, % at 8.4 µM | 0.18% of 200,000 active | HeLa CL3-4 TLR4/MyD88 BLA complementation, FRET ratio; in the data active = inhibition above about 25%
ABHD5 PLIN5 PPI = blocks binding of human ABHD5 to perilipin-5; Split G. princeps luciferase complementation, luminescence, 4 h; Q00G26+Q8WTS1; AID 602281; inhibition, % at 4 µM; 0.78% of 360,000 active;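 active = inhibition above the mean inhibition across every tested compound plus 3 SD, cut at about 22% in these data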
Beta2AR agonist = agonists of human beta-2 adrenergic receptor inducing internalization; P07550; AID 504454; 0.43% of 340,000 active; response, % (concentration not given with the values); Am2.2-beta2AR cells, FAP receptor internalization, flow cytometry;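 active = response above a set limit, near 3 SD of response in nonfluorescent compounds, cut at about 42% in these data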
ABHD5 PLIN5 conf = confirmation of human ABHD5-PLIN5 interaction inhibitors; shares compounds with ABHD5 PLIN5 PPI; AID 651612; biochemical ABHD5-PLIN5 interaction, luminescence; inhibition, % at 4 µM; 67% of 2,200 active; in the data active = inhibition above about 23%
HNF4 counter = active in HNF4 split-luciferase counter-screen for ABHD5-PLIN5 inhibitors | HNF4 dimerization, luminescence, biochemical | 77% of 2,200 active | shares compounds with ABHD5 PLIN5 PPI | AID 651674 | inhibition, % at 4 µM;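 active = mean inhibition across replicate wells exceeding the computed hit threshold, cut at about 13% in these data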;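 note: light from luciferase halves that rejoin when HNF4 fusion proteins dimerize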
Hits are given with their value; – = inactive; · = no result given. In the library only some 1.6% were active in any assay of this set; here they are far more common.

SMILES	TLR9-MyD88 block	Dynein transport	NOD2 RIPK2 PPI	TLR4-MyD88 BLA	ABHD5 PLIN5 PPI	Beta2AR agonist	ABHD5 PLIN5 conf	HNF4 counter
CCOC(=O)C1CCN(C(=O)COC(=O)c2ccccc2OCC)CC1	–	·	–	·	–	–	·	·
C#CCOCCOCCOCCNc1nc(N2CCN(C(=O)CCCCCCCCCCNC(=O)[C@H]([C@@H](C)CC)n3cc(CCCCCN)nn3)CC2)nc(N2CCN(C(=O)CCCCCCCCCCNC(=O)[C@H](CCCCN)n3cc(CCCC(=O)O)nn3)CC2)n1	–	·	–	·	39	–	–	–
CCCc1nc2ccc(Cl)cn2c1Cc1ccc(C)cc1	·	·	–	·	–	·	·	·
CN1CCN(C2Cc3ccccc3Sc3ccc(Cl)cc32)CC1 (configuration not stated)	–	·	–	·	–	–	·	·
CC1(C(=O)NCc2ccc(C(F)(F)F)cc2)CCN1Cc1c(F)cccc1F (configuration not stated)	·	·	–	·	–	·	·	·
Cc1ccccc1NC(=O)Cc1nc(COC(=O)CSc2ccc(F)cc2)cs1	–	·	–	·	–	·	·	·
Cc1cccc(C)c1NC(=O)C(c1ccc(-c2ccccc2)cc1)n1c(=O)c(-c2ccco2)nc2ccccc21 (configuration not stated)	·	·	–	·	89.6	·	95.9	26.7
O=C1CCCCCCCCCC/C(=N\O)CCCO1	·	·	–	·	92	–	–	–
CCCCN(C)c1nc(-c2ccco2)c2c(c1C#N)CC(C)(C)OC2	–	–	–	–	28.5	–	54.2	78.7
CCCCCCn1cc(CN2CC(N3CCSCC3)CS2(=O)=O)nn1 (configuration not stated)	·	·	–	·	–	·	·	·
CC1CC(C)CN(C(=O)CN2C(=O)NC(c3ccccc3)(c3ccccc3)C2=O)C1 (configuration not stated)	–	·	–	·	34	–	–	–
CCOc1ccccc1CNC(=O)c1ccc(Sc2ccc(Cl)cc2)c(NC(C)=O)c1	–	–	–	–	–	–	·	·
CCN1CCN(C(C(=O)NC2CCCCC2)c2ccnc3ccccc23)CC1 (configuration not stated)	·	·	–	·	–	·	·	·
Cc1ccc(S(=O)(=O)N2C(=O)C(c3ccccc3)SC2=Nc2ccccc2)cc1 (configuration not stated)	–	–	–	–	–	–	·	·
CCOC(=O)CC1C(=O)NCCN1C(=S)NC(=O)c1ccc(C)c(Br)c1 (configuration not stated)	–	·	–	·	–	·	·	·
O=C(N1CCCCC1)C1(S(=O)(=O)c2ccccc2)CC=CC1	–	·	–	·	32.8	–	–	–
CCCCOC(=O)/C=C\C(=O)NC(N)=O	–	–	–	·	51.0	–	70.9	57.5
Cc1cc(Br)cn2c(Cc3ccccc3)c(-c3ccco3)nc12	·	·	–	·	30	·	30	45
COc1cc(/C=N/n2nnnc2N)cc(Cl)c1OC	–	·	–	·	–	–	·	·
C#CCOCCOCCOCCNc1nc(N2CCN(C(=O)CCCCCCCCCCNC(=O)[C@@H](CCSC)n3cc(CCO)nn3)CC2)nc(N2CCN(C(=O)CCCCCCCCCCNC(=O)[C@H](CCSC)n3cc(CCO)nn3)CC2)n1	–	·	–	·	44	–	–	–
COc1cc(/C=C/c2cccc[n+]2C)ccc1OCC(=O)Nc1ccccc1C	–	·	–	·	–	–	·	·
CC(=O)Nc1cccc(C(=O)/C=C/c2ccc(Br)cc2)c1	–	–	–	–	79	67	94	88

Bioassay records deposited in PubChem by several laboratories.
